The record followed here is ChEMBL document CHEMBL3108700, “Designing anti-inflammatory drugs from parasitic worms: a synthetic small molecule analogue of the Acanthocheilonema viteae product ES-62 prevents development of collagen-induced arthritis” (J Med Chem, 2013).

The structures appear in SMILES notation. Calls of active or inactive are those of the source. No rule for the calls is given here.

Experiment [1] deals with T1, Toll-like receptor 9 (Mus musculus) (UniProt Q9EQU3).
T1 sequence (whole entry): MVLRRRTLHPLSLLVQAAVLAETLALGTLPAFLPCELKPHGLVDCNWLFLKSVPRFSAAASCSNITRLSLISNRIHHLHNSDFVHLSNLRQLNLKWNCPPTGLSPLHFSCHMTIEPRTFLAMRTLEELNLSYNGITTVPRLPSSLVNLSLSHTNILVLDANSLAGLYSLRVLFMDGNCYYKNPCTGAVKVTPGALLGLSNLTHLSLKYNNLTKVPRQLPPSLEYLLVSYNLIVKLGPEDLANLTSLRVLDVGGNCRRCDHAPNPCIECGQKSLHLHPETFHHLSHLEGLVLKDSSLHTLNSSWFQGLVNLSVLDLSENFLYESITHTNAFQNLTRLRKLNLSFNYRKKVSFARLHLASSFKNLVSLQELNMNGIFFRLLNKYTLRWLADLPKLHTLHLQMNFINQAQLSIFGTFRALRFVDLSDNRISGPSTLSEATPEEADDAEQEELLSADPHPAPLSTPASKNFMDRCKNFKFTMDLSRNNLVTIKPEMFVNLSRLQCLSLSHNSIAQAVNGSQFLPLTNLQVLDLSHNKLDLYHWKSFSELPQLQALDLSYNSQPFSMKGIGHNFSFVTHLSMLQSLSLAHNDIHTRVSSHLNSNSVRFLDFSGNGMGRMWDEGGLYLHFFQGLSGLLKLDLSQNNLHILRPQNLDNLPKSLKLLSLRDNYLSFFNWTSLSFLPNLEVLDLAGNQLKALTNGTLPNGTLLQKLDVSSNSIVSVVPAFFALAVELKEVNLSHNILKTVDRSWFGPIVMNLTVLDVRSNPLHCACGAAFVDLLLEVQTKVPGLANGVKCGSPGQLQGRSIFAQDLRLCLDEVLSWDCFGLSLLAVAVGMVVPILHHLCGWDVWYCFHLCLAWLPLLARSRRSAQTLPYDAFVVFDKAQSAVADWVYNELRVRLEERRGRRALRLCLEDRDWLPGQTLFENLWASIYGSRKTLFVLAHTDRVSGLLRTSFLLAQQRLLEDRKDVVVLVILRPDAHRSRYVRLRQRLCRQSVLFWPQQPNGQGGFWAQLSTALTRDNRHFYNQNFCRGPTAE
Briefly: Inhibition of TLR9 in BALB/c mouse BMDM assessed as downregulation of CpG-stimulated IL-6 level at 5 ug/ml preincubated for 18 hrs followed by CpG challenge measured after 24 hrs by ELISA relative to control. Summed up: (§1)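 BALB/c male bone marrow macrophages were differentiated 7 days with L929 supernatant (≥99% CD11b+/F4/80+). Cells were plated at 2 × 10^5/well in triplicate, rested overnight, and given compounds at 5 μg/mL for 18 h. They were then stimulated with 100 ng/mL S. minnesota LPS, 10 ng/mL Pam3CSK4 (BLP) or 0.01 μM CpG for 24 h. Supernatant IL-12p40 and IL-6 were measured by ELISA (sensitivity 16 pg/mL).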
On the technique in general: In an ELISA, binding on a coated surface is turned into a signal by an enzyme label.

In experiment [2] the target is T1, Toll-like receptor 9 (Mus musculus). Briefly: Inhibition of TLR9 in BALB/c mouse BMDM assessed as downregulation of CpG-stimulated IL-12p40 level at 5 ug/ml preincubated for 18 hrs followed by CpG challenge measured after 24 hrs by ELISA relative to control. Summed up: as §1
For experiment [3], the target named is T2, TLR2/TLR6 (Mus musculus) (UniProt Q9QUN7+Q9EPW9). Briefly: Inhibition of TLR2/6 in BALB/c mouse BMDM assessed as downregulation of BLP-stimulated IL-6 level at 5 ug/ml preincubated for 18 hrs followed by BLP challenge measured after 24 hrs by ELISA relative to control. The class given is protein-complex assay. The method in brief:
as §1

The target in experiment [4] is T2, TLR2/TLR6 (Mus musculus). Briefly: Inhibition of TLR2/6 in BALB/c mouse BMDM assessed as downregulation of BLP-stimulated IL-12p40 level at 5 ug/ml preincubated for 18 hrs followed by BLP challenge measured after 24 hrs by ELISA relative to control. The class given is protein-complex assay. The method in brief:
as §1

The target of experiment [5] is T3, Toll-like receptor 4 (Mus musculus) (UniProt Q9QUK6).
T3 sequence (whole entry): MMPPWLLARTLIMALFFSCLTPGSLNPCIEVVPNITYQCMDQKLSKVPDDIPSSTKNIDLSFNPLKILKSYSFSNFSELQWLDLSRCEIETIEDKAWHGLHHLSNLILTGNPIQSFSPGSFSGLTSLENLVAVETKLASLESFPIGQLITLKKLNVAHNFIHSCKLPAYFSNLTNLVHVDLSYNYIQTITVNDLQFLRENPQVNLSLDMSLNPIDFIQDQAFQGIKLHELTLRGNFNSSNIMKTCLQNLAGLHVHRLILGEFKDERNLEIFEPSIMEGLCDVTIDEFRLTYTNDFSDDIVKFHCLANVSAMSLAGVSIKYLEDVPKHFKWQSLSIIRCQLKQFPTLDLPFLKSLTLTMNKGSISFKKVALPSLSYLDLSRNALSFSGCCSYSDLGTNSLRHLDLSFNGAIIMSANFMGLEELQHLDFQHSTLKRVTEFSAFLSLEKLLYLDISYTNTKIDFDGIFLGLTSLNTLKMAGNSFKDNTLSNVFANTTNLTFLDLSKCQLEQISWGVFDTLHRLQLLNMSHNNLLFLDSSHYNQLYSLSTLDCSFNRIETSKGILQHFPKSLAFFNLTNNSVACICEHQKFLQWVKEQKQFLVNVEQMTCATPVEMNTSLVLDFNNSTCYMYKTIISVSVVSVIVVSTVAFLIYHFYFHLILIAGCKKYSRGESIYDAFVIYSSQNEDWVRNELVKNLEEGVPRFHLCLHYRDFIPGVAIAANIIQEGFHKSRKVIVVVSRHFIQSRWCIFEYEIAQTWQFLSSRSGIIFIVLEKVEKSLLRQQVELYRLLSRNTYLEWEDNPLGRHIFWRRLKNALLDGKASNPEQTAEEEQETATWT
Briefly: Inhibition of TLR4 in BALB/c mouse BMDM assessed as downregulation of LPS-stimulated IL-6 level at 5 ug/ml preincubated for 18 hrs followed by LPS challenge measured after 24 hrs by ELISA relative to control. Summed up:
as §1

In experiment [6] the target is T3, Toll-like receptor 4 (Mus musculus). Briefly: Inhibition of TLR4 in BALB/c mouse BMDM assessed as downregulation of LPS-stimulated IL-12p40 level at 5 ug/ml preincubated for 18 hrs followed by LPS challenge measured after 24 hrs by ELISA relative to control. Summed up: as §1

`O=S(=O)(CCN1CCOCC1)Nc1ccccc1`: the inhibition result in experiment [1], in experiment [2], in experiment [3], in experiment [4], in experiment [5] and in experiment [6] was “inactive” throughout.
Consider `CCCNCCS(=O)(=O)c1ccccc1`, for which the inhibition result in experiment [1], in experiment [2], in experiment [5] and in experiment [6] was “inactive” each time. The inhibition entry in experiment [3] and in experiment [4] was “Active” in each case.
In the case of `Cc1ccc(CS(=O)(=O)NCCN2CCCC2)cc1`, the inhibition result in experiment [1], in experiment [2], in experiment [3], in experiment [4], in experiment [5] and in experiment [6] was “inactive” each time.
Consider `Cc1ccc(CP(=O)(O)OCCCN(C)C)cc1`, for which the inhibition entry in experiment [1], in experiment [2], in experiment [3], in experiment [4], in experiment [5] and in experiment [6] was “inactive” each time.
For the molecule `O=S(=O)(CCN1CCCC1)Nc1ccc(F)cc1`, the inhibition entry in experiment [1], in experiment [2], in experiment [3], in experiment [4] and in experiment [5] was “inactive” in each case. The inhibition result in experiment [6] was “Active”.
As for `CN(C)CCCNS(=O)(=O)Cc1ccc([N+](=O)[O-])cc1`, the inhibition result in experiment [1], in experiment [2], in experiment [4], in experiment [5] and in experiment [6] was “inactive” each time. Besides, in experiment [3], the inhibition result was “Active”.
Take `Cc1ccc(CS(=O)(=O)CCN(C)C)cc1`: the inhibition entry in experiment [1], in experiment [2], in experiment [3] and in experiment [4] was “inactive” throughout. The inhibition result in experiment [5] and in experiment [6] was “Active” each time.
For `Cc1ccc(CS(=O)(=O)NCCCN(C)C)cc1`, the inhibition entry in experiment [1], in experiment [2], in experiment [3], in experiment [4], in experiment [5] and in experiment [6] was “inactive” each time.
For the molecule `CN(C)CCCNS(=O)(=O)Cc1ccccc1`, the inhibition entry in experiment [1], in experiment [2], in experiment [3], in experiment [4], in experiment [5] and in experiment [6] was “inactive” in each case.
Take `O=S(=O)(CCN1CCCC1)c1ccccc1`: the inhibition result in experiment [1], in experiment [2], in experiment [3], in experiment [5] and in experiment [6] was “inactive” in each case. Moreover, the inhibition entry in experiment [4] was “Active”.
As for `O=S(=O)(CCN1CCCC1)Cc1ccc(Br)cc1`, the inhibition result in experiment [1], in experiment [2], in experiment [3], in experiment [4] and in experiment [5] was “inactive” in each case. In experiment [6], the inhibition result is “Active”.
`CN(C)CCS(=O)(=O)NCc1ccc(Br)cc1`: the inhibition result in experiment [1], in experiment [2], in experiment [3], in experiment [4], in experiment [5] and in experiment [6] was “inactive” throughout.
With `COc1cccc(C(=O)NCCN2CCCC2)c1`, the inhibition entry in experiment [1], in experiment [4] and in experiment [6] was “Active” in each case. Also, the inhibition result in experiment [2], in experiment [3] and in experiment [5] was “inactive” each time.
For `CN(C)CCNS(=O)(=O)Cc1ccc([N+](=O)[O-])cc1`, the inhibition entry in experiment [1], in experiment [2], in experiment [4], in experiment [5] and in experiment [6] was “inactive” each time. Further, in experiment [3], the inhibition entry is “Active”.
Regarding `O=S(=O)(Cc1ccc(F)cc1)NCCN1CCCC1`, the inhibition entry in experiment [1], in experiment [2], in experiment [3], in experiment [4], in experiment [5] and in experiment [6] was “inactive” in each case.
In the case of `C[N+](C)(C)CCOP(=O)(O)Cc1ccc(Br)cc1`, the inhibition result in experiment [1], in experiment [2], in experiment [3] and in experiment [5] was “inactive” each time. The inhibition entry in experiment [4] and in experiment [6] was “Active” throughout.
In the case of `CN(C)CCNS(=O)(=O)Cc1ccccc1`, the inhibition result in experiment [1], in experiment [2], in experiment [3], in experiment [4], in experiment [5] and in experiment [6] was “inactive” each time.
For the molecule `Cc1ccc(CNS(=O)(=O)CCN2CCOCC2)cc1`, the inhibition result in experiment [1], in experiment [2], in experiment [3], in experiment [4], in experiment [5] and in experiment [6] was “inactive” throughout.
